Results as given in ChEMBL document CHEMBL1671676, “In vitro activity of nemonoxacin, a novel nonfluorinated quinolone, against 2,440 clinical isolates” (2009).
≈ marks a conversion by molar mass, not a printed value.

How the values were obtained:
Assay type in all cases: functional
Staphylococcus aureus [1] = assay: Antibacterial activity against methicillin-susceptible Staphylococcus aureus assessed as percent cumulative susceptible isolates at minimum inhibitory concentration of 0.06 ug/ml by CLSI broth microdilution method; design: scale not given: the % may be the effect or the level left
Staphylococcus aureus [2] = assay: Antibacterial activity against methicillin-susceptible Staphylococcus aureus assessed as percent cumulative susceptible isolates at minimum inhibitory concentration of 0.5 ug/ml by CLSI broth microdilution method; design: scale not given: the % may be the effect or the level left
Streptococcus pneumoniae [3] = assay: Antibacterial activity against Streptococcus pneumoniae assessed as percent cumulative susceptible isolates at minimum inhibitory concentration of […] by CLSI broth microdilution method; design: scale not given: the % may be the effect or the level left
Escherichia coli [4] = assay: Antibacterial activity against Escherichia coli assessed as percent cumulative susceptible isolates at minimum inhibitory concentration of 4 ug/ml by CLSI broth microdilution method; design: scale not given: the % may be the effect or the level left
Enterobacter cloacae [5] = assay: Antibacterial activity against Enterobacter cloacae assessed as percent cumulative susceptible isolates at minimum inhibitory concentration of 32 ug/ml by CLSI broth microdilution method; design: scale not given: the % may be the effect or the level left
Klebsiella pneumoniae [6] = assay: Antibacterial activity against Klebsiella pneumoniae assessed as percent cumulative susceptible isolates at minimum inhibitory concentration of 0.06 ug/ml by CLSI broth microdilution method; design: scale not given: the % may be the effect or the level left
Enterobacter cloacae [7] = assay: Antibacterial activity against Enterobacter cloacae assessed as percent cumulative susceptible isolates at minimum inhibitory concentration of […] by CLSI broth microdilution method; design: scale not given: the % may be the effect or the level left
[8] = system: Staphylococcus epidermidis; assay: Antibacterial activity against methicillin-susceptible Staphylococcus epidermidis assessed as percent cumulative susceptible isolates at minimum inhibitory concentration of 32 ug/ml by CLSI broth microdilution method; design: scale not given: the % may be the effect or the level left
Summary of the method: (§1)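 Clinical isolates tested by CLSI broth microdilution using 96-well panels of doubling drug dilutions in cation-adjusted Mueller-Hinton broth with 5% lysed horse blood. MIC was read from these panels. Panel quality control used CLSI ATCC strains, including S. pneumoniae 49619, S. aureus 29213, E. faecalis 29212 and E. coli 25922. Cumulative percentages of isolates were tabulated at each MIC.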

Escherichia coli [9] = assay: Antibacterial activity against Escherichia coli assessed as percent cumulative susceptible isolates at minimum inhibitory concentration of 0.5 ug/ml by CLSI broth microdilution method; design: scale not given: the % may be the effect or the level left
Staphylococcus aureus [10] = assay: Antibacterial activity against methicillin-resistant Staphylococcus aureus by CLSI M7-A7 broth microdilution method
Pseudomonas aeruginosa [11] = assay: Antibacterial activity against Pseudomonas aeruginosa assessed as percent cumulative susceptible isolates at minimum inhibitory concentration of 32 ug/ml by CLSI broth microdilution method; design: scale not given: the % may be the effect or the level left
Staphylococcus aureus [12] = assay: Antibacterial activity against hospital-associated methicillin-resistant Staphylococcus aureus assessed as percent cumulative susceptible isolates at minimum inhibitory concentration of […] by CLSI broth microdilution method; design: scale not given: the % may be the effect or the level left
Enterobacteriaceae = assay: Antibacterial activity against Enterobacteriaceae by CLSI M7-A7 broth microdilution method
Enterococcus faecium [13] = assay: Antibacterial activity against Enterococcus faecium assessed as percent cumulative susceptible isolates at minimum inhibitory concentration of 2 ug/ml by CLSI broth microdilution method; design: scale not given: the % may be the effect or the level left
[14] = system: Staphylococcus epidermidis; assay: Antibacterial activity against methicillin-susceptible Staphylococcus epidermidis assessed as percent cumulative susceptible isolates at minimum inhibitory concentration of 2 ug/ml by CLSI broth microdilution method; design: scale not given: the % may be the effect or the level left
[15] = system: Stenotrophomonas maltophilia; assay: Antibacterial activity against Stenotrophomonas maltophilia assessed as percent cumulative susceptible isolates at minimum inhibitory concentration of 0.5 ug/ml by CLSI broth microdilution method; design: scale not given: the % may be the effect or the level left
Streptococcus pneumoniae [16] = assay: Antibacterial activity against Streptococcus pneumoniae assessed as percent cumulative susceptible isolates at minimum inhibitory concentration of 0.06 ug/ml by CLSI broth microdilution method; design: scale not given: the % may be the effect or the level left
Staphylococcus aureus [17] = assay: Antibacterial activity against Staphylococcus aureus by CLSI M7-A7 broth microdilution method
Klebsiella pneumoniae [18] = assay: Antibacterial activity against Klebsiella pneumoniae assessed as percent cumulative susceptible isolates at minimum inhibitory concentration of 0.5 ug/ml by CLSI broth microdilution method; design: scale not given: the % may be the effect or the level left
Proteus mirabilis = assay: Antibacterial activity against Proteus mirabilis assessed as percent cumulative susceptible isolates at minimum inhibitory concentration of 0.06 ug/ml by CLSI broth microdilution method; design: scale not given: the % may be the effect or the level left
Staphylococcus aureus [19] = assay: Antibacterial activity against methicillin-susceptible Staphylococcus aureus assessed as percent cumulative susceptible isolates at minimum inhibitory concentration of […] by CLSI broth microdilution method; design: scale not given: the % may be the effect or the level left
Klebsiella pneumoniae [20] = assay: Antibacterial activity against Klebsiella pneumoniae assessed as percent cumulative susceptible isolates at minimum inhibitory concentration of 2 ug/ml by CLSI broth microdilution method; design: scale not given: the % may be the effect or the level left
Pseudomonas aeruginosa [21] = assay: Antibacterial activity against Pseudomonas aeruginosa assessed as percent cumulative susceptible isolates at minimum inhibitory concentration of 0.5 ug/ml by CLSI broth microdilution method; design: scale not given: the % may be the effect or the level left
Staphylococcus aureus [22] = assay: Antibacterial activity against methicillin-susceptible Staphylococcus aureus assessed as percent cumulative susceptible isolates at minimum inhibitory concentration of 1 ug/ml by CLSI broth microdilution method; design: scale not given: the % may be the effect or the level left
Klebsiella oxytoca [23] = assay: Antibacterial activity against Klebsiella oxytoca assessed as percent cumulative susceptible isolates at minimum inhibitory concentration of 0.06 ug/ml by CLSI broth microdilution method; design: scale not given: the % may be the effect or the level left
[24] = system: Stenotrophomonas maltophilia; assay: Antibacterial activity against Stenotrophomonas maltophilia assessed as percent cumulative susceptible isolates at minimum inhibitory concentration of 2 ug/ml by CLSI broth microdilution method; design: scale not given: the % may be the effect or the level left
Enterobacter cloacae [25] = assay: Antibacterial activity against Enterobacter cloacae assessed as percent cumulative susceptible isolates at minimum inhibitory concentration of 4 ug/ml by CLSI broth microdilution method; design: scale not given: the % may be the effect or the level left
Staphylococcus aureus [26] = assay: Antibacterial activity against methicillin-susceptible Staphylococcus aureus assessed as percent cumulative susceptible isolates at minimum inhibitory concentration of 4 ug/ml by CLSI broth microdilution method; design: scale not given: the % may be the effect or the level left
Klebsiella oxytoca [27] = assay: Antibacterial activity against Klebsiella oxytoca assessed as percent cumulative susceptible isolates at minimum inhibitory concentration of 0.5 ug/ml by CLSI broth microdilution method; design: scale not given: the % may be the effect or the level left; summary of the method: as §1
[28] = system: Staphylococcus epidermidis; assay: Antibacterial activity against methicillin-resistant Staphylococcus epidermidis assessed as percent cumulative susceptible isolates at minimum inhibitory concentration of […] by CLSI broth microdilution method; design: scale not given: the % may be the effect or the level left
Staphylococcus aureus [29] = assay: Antibacterial activity against hospital-associated methicillin-resistant Staphylococcus aureus assessed as percent cumulative susceptible isolates at minimum inhibitory concentration of 0.06 ug/ml by CLSI broth microdilution method; design: scale not given: the % may be the effect or the level left
Pseudomonas aeruginosa [30] = assay: Antibacterial activity against Pseudomonas aeruginosa assessed as percent cumulative susceptible isolates at minimum inhibitory concentration of 64 ug/ml by CLSI broth microdilution method; design: scale not given: the % may be the effect or the level left
[31] = Ratio of fAUC (0 to 24 hrs) in in vitro PK/PD model at 750 mg to MIC for penicillin-resistant Streptococcus pneumoniae
[32] = system: Stenotrophomonas maltophilia; assay: Antibacterial activity against Stenotrophomonas maltophilia by CLSI M7-A7 broth microdilution method
Enterococcus faecium [33] = assay: Antibacterial activity against Enterococcus faecium assessed as percent cumulative susceptible isolates at minimum inhibitory concentration of […] by CLSI broth microdilution method; design: scale not given: the % may be the effect or the level left
Enterococcus faecium [34] = assay: Antibacterial activity against Enterococcus faecium assessed as percent cumulative susceptible isolates at minimum inhibitory concentration of 0.06 ug/ml by CLSI broth microdilution method; design: scale not given: the % may be the effect or the level left
Staphylococcus aureus [35] = assay: Antibacterial activity against methicillin-resistant Staphylococcus aureus assessed as percent cumulative susceptible isolates at minimum inhibitory concentration of 2 ug/ml by CLSI broth microdilution method; design: scale not given: the % may be the effect or the level left
Staphylococcus aureus [36] = assay: Antibacterial activity against non-levofloxacin susceptible Staphylococcus aureus assessed as percent cumulative susceptible isolates at minimum inhibitory concentration of 1 ug/ml by CLSI broth microdilution method; design: scale not given: the % may be the effect or the level left

## C[C@H]1COc2c(N3CCN(C)CC3)c(F)cc3c(=O)c(C(=O)O)cn1c23.C[C@H]1COc2c(N3CCN(C)CC3)c(F)cc3c(=O)c(C(=O)O)cn1c23.O [LEVOFLOXACIN]
Staphylococcus aureus [1]
  Activity: 0.5%
Staphylococcus aureus [2]
  Activity: 88.8%
Streptococcus pneumoniae [3]
  Activity: 10.2%
Escherichia coli [4]
  Activity: 75.6%
Enterobacter cloacae [5]
  Activity: 100%
Klebsiella pneumoniae [6]
  Activity: 69.8%
Enterobacter cloacae [7]
  Activity: 90.3%
[8]
  Activity: 100%
Escherichia coli [9]
  Activity: 73.6%
Staphylococcus aureus [10]
  MIC50: ≥ 32 µg/mL
Pseudomonas aeruginosa [11]
  Activity: 100%
Staphylococcus aureus [12]
  Activity: 3%
Enterobacteriaceae
  MIC90: ≤ 0.06 µg/mL
Enterococcus faecium [13]
  Activity: 23.7%
[14]
  Activity: 55.8%
[15]
  Activity: 7.7%
Streptococcus pneumoniae [16]
  Activity: 0.5%
Staphylococcus aureus [17]
  MIC: ≥ 2 µg/mL
  MIC90: 16 µg/mL
Klebsiella pneumoniae [18]
  Activity: 87.4%
Proteus mirabilis
  Activity: 33.3%
Staphylococcus aureus [19]
  Activity: 81.8%
Klebsiella pneumoniae [20]
  Activity: 93%
Pseudomonas aeruginosa [21]
  Activity: 42.3%
Staphylococcus aureus [22]
  Activity: 91.4%
Klebsiella oxytoca [23]
  Activity: 93.8%
[24]
  Activity: 69.2%
Enterobacter cloacae [25]
  Activity: 97.2%
Staphylococcus aureus [26]
  Activity: 92%

## COc1c(N2C[C@@H](C)C[C@H](N)C2)ccc2c(=O)c(C(=O)O)cn(C3CC3)c12 [NEMONOXACIN]
Staphylococcus aureus [1]
  Activity: 88.8%
Klebsiella oxytoca [27]
  Activity: 96.9%
[28]
  Activity: 33.3%
Staphylococcus aureus [2]
  Activity: 93.9%
Streptococcus pneumoniae [3]
  Activity: 100%
Escherichia coli [4]
  Activity: 75.8%
Enterobacter cloacae [5]
  Activity: 100%
Klebsiella pneumoniae [6]
  Activity: 1.5%
Staphylococcus aureus [29]
  Activity: 3%
Enterobacter cloacae [7]
  Activity: 83.3%
Escherichia coli [9]
  Activity: 72.5%
Staphylococcus aureus [10]
  MIC50: 4 µg/mL (≈ 10.8 µM)
Pseudomonas aeruginosa [11]
  Activity: 91.2%
Staphylococcus aureus [12]
  Activity: 4%
Enterobacteriaceae
  MIC90: 0.5 µg/mL (≈ 1.35 µM)
Enterococcus faecium [13]
  Activity: 31.6%
[14]
  Activity: 97.8%
Pseudomonas aeruginosa [30]
  Activity: 95.6%
[31]
  RatioAUC/MIC: > 393
Streptococcus pneumoniae [16]
  Activity: 99.4%
[32]
  MIC90: ≥ 4 µg/mL
Enterococcus faecium [33]
  Activity: 15.8%
Staphylococcus aureus [17]
  MIC: < 2 µg/mL
  MIC90: 0.06 µg/mL (≈ 0.162 µM)
Klebsiella pneumoniae [18]
  Activity: 77.9%
Staphylococcus aureus [19]
  Activity: 92.5%
Enterococcus faecium [34]
  Activity: 7.9%
Klebsiella pneumoniae [20]
  Activity: 92%
Pseudomonas aeruginosa [21]
  Activity: 14.6%
Staphylococcus aureus [22]
  Activity: 94.9%
Klebsiella oxytoca [23]
  Activity: 6.3%
[24]
  Activity: 42.3%
Staphylococcus aureus [35]
  Activity: 37.8%
Enterobacter cloacae [25]
  Activity: 93.1%
Staphylococcus aureus [26]
  Activity: 98.9%
Staphylococcus aureus [36]
  Activity: 30.6%
